In article PMC12467390 (ACS infectious diseases, 2025):
Converted amounts (≈) assume the structure as drawn. Where two headings read alike, the source gives them in different places.

Experiments:
Tet50 = Tet50 (Unknown prokaryotic organism, UniProt A0A059WYP6); experiment: Steady-state TC consumption assay; assay type: biochemical; conditions: for Apparent decay constant of IC50 versus pre-incubation time: Tet50
TetX7 [1] = experiment: Steady-state TC consumption assay; assay type: biochemical; conditions: dark; for Apparent IC50 Values, TetX7: no pre-incubation, none detected = no inhibition up to 2.5 mM; for Time-dependence of TetX7 inhibition: pre-incubation 0-240 min
TetX6 = TetX6 (Chryseobacterium oncorhynchi, UniProt A0A316WTJ0); assay type: biochemical; conditions: dark; no pre-incubation; none detected = no inhibition up to 2.5 mM
[2] = target: 4-hydroxybenzoate-3-monooxygenase (PHBH) (Pseudomonas fluorescens, UniProt P00438); experiment: PHBH NADPH consumption assay; assay type: biochemical
Method in brief: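 PHBH came from a codon-optimized pobA gene expressed in E. coli: grown at 37 °C in LB with kanamycin, induced with 1 mM IPTG at 15 °C for 12–15 h. It was purified by imidazole elution at pH 8.0 and dialyzed overnight. Activity was measured with para-hydroxybenzoic acid as substrate, following NADPH consumption at A340. Time-dependence was assessed by pre-incubating inhibitor with enzyme for varying times before starting the reaction.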

[3] = tested on: E. coli DH5αZ1 empty vector (pZE24); experiment: MIC by broth microdilution, empty vector control; assay type: cell-based; conditions: for MIC: Escherichia coli; for MIC, Empty, + TC: presence of 8 μg/mL TC
[4] = tested on: E. coli DH5αZ1 expressing TetX7 from pZE24; experiment: MIC by broth microdilution, TetX7::pZE24; assay type: cell-based; conditions: for MIC, TetX7, + TC: presence of 8 μg/mL TC
[5] = tested on: E. coli DH5αZ1 expressing Tet50 from pZE24; experiment: MIC by broth microdilution, Tet50::pZE24; assay type: cell-based; conditions: Escherichia coli, read-out: MIC, Tet50, − TC
TetX7 [6] = experiment: Reversibility of TetX7 inhibition by exhaustive dialysis; assay type: biochemical; conditions: 60 min pre-incubation in the dark; dialysis at 4 °C
[7] = tested on: E. coli DH5αZ1 empty vector (pZE24); conditions: aTC alone; empty vector control; ref [28],[30],[31]; cited from earlier work
[8] = tested on: E. coli DH5αZ1 expressing TetX7 from pZE24; conditions: aTC alone, ref [28],[30],[31]; cited from earlier work
[9] = tested on: E. coli DH5αZ1 expressing Tet50 from pZE24; conditions: aTC alone, ref [28],[30],[31]; cited from earlier work
[10] = tested on: E. coli DH5αZ1 expressing TetX7 or Tet50; conditions: TC at 8 μg/mL; resistant strains; ref [28],[30],[31]; cited from earlier work
[11] = dark, compounds 1 and 2 up to 2.5 mM
[12] = shielded from light, pre-incubation 0-240 min

Chain of Tet50 (A0A059WYP6 whole entry): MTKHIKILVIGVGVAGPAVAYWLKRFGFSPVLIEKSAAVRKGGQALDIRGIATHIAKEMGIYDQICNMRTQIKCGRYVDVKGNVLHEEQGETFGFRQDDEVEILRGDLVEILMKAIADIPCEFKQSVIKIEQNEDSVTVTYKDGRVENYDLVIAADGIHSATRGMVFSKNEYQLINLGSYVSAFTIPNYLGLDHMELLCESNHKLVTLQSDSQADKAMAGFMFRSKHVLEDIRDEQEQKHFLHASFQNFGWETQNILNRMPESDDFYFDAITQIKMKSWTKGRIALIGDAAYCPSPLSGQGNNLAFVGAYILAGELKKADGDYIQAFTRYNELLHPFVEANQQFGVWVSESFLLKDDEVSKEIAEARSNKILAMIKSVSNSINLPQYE
Chain of 4-hydroxybenzoate-3-monooxygenase (PHBH) (P00438 whole entry): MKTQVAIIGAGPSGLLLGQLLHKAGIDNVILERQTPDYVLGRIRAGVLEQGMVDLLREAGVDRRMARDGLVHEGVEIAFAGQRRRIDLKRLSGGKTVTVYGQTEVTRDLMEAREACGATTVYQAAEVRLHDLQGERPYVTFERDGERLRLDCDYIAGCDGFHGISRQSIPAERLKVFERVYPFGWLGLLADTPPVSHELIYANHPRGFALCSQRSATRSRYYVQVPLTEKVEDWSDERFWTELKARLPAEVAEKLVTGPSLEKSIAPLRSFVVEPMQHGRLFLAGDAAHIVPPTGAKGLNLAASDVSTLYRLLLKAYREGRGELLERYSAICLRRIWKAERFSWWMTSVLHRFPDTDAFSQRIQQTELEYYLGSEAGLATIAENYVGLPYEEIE

Row | SMILES | Time-dependence of Tet50 inhibition (Tet50; blue light irradiation) | Inhibition of PHBH [2, 11] | Time-dependence of Tet50 inhibition (Tet50; [12]) | Time-dependence of TetX7 inhibition (TetX7 [1]) | MIC, Empty, + TC [3] [µg/mL] | MIC, TetX7, + TC [4] [µg/mL] | also measured
1 | CC1(NCc2ccccc2)CC1 [Compound 1, N-(1-methyl)cyclopropylbenzylamine] | inhibit Tet50 in a time-dependent manner | no inhibition |  |  |  |  | Apparent IC50 Values, TetX7 (TetX7 [1]): none detected^a; Apparent IC50 Values, TetX6 (TetX6): none detected^a; Inhibition of PHBH ([2]; blue light irradiation): potent time-dependent and dose-dependent inhibition
2 | C#CCN(C)Cc1ccccc1 [Compound 2, N-methyl-N-benzyl-propargylamine] | inhibit Tet50 in a time-dependent manner | no inhibition |  |  |  |  | Apparent IC50 Values, TetX7 (TetX7 [1]): none detected^a; Apparent IC50 Values, TetX6 (TetX6): none detected^a; Inhibition of PHBH ([2]; blue light irradiation): potent time-dependent and dose-dependent inhibition
3 | Cc1c2c(c(O)c3c(O)c(CNC4(C)CC4)ccc13)C(=O)[C@]1(O)C(=O)C(C(N)=O)=C(O)[C@@H](N(C)C)[C@@H]1C2.Cl [Compound 3, (4S,4aS,12aS)-4-(dimethylamino)-3,10,11,12a-tetrahydroxy-6-methyl-9-(((1-methylcyclopropyl)amino)methyl)-1,12-dioxo-1,4,4a,5,12,12a-hexahydrotetracene-2-carboxamide hydrochloride] |  | Inhibition was detected | clear decrease in the apparent IC50 value correlating to longer enzyme–inhibitor pre-incubation times | did not observe any time-dependence | <1 | 8 | Apparent decay constant of IC50 versus pre-incubation time (Tet50; blue light irradiation): 0.9 ± 0.3 min⁻¹; Time-dependence of PHBH inhibition ([2]; dark): time-dependence was observed; MIC ([3]; read-out: MIC, Empty, − TC): 32 µg/mL
4 | C#CCNCc1ccc2c(C)c3c(c(O)c2c1O)C(=O)[C@]1(O)C(=O)C(C(N)=O)=C(O)[C@@H](N(C)C)[C@@H]1C3.Cl [Compound 4, (4S,4aS,12aS)-4-(dimethylamino)-3,10,11,12a-tetrahydroxy-6-methyl-1,12-dioxo-9-((prop-2-yn-1-ylamino)methyl)-1,4,4a,5,12,12a-hexahydrotetracene-2-carboxamide hydrochloride] | slower time-dependent inactivation | Inhibition was detected | clear decrease in the apparent IC50 value correlating to longer enzyme–inhibitor pre-incubation times | did not observe any time-dependence | <1 | 2 | Time-dependence of PHBH inhibition ([2]; dark): time-dependence was observed; MIC ([3]; read-out: MIC, Empty, − TC): 32 µg/mL; MIC [5]: 32 µg/mL
5 | C#CCN(C)Cc1ccc2c(C)c3c(c(O)c2c1O)C(=O)[C@]1(O)C(=O)C(C(N)=O)=C(O)[C@@H](N(C)C)[C@@H]1C3 [Compound 5, (4S,4aS,12aS)-4-(dimethylamino)-3,10,11,12a-tetrahydroxy-6-methyl-9-((methyl(prop-2-yn-1-yl)amino)methyl)-1,12-dioxo-1,4,4a,5,12,12a-hexahydrotetracene-2-carboxamide] | time- and light- dependent irreversible inactivation of Tet50 |  | clear decrease in the apparent IC50 value correlating to longer enzyme–inhibitor pre-incubation times | did not observe any time-dependence | <1 | 2 | Apparent decay constant of IC50 versus pre-incubation time (Tet50; blue light irradiation): 0.5 ± 0.1 min⁻¹; TetX7 activity after exhaustive dialysis versus before (TetX7 [6]): reversed upon exhaustive dialysis; MIC ([4]; Escherichia coli, read-out: MIC, TetX7, − TC): 64 µg/mL (≈ 126 µM)
6 | CN(C)[C@@H]1C(O)=C(C(N)=O)C(=O)[C@@]2(O)C(O)=C3C(=O)c4c(O)cccc4[C@@](C)(O)[C@H]3C[C@@H]12 [TC, tetracycline, reference compound] |  |  |  |  |  |  | MIC ([3]; read-out: MIC of TC): 1 µg/mL
7 | Cc1c2c(c(O)c3c(O)cccc13)C(=O)[C@]1(O)C(=O)C(C(N)=O)=C(O)[C@@H](N(C)C)[C@@H]1C2 [aTC, anhydrotetracycline] | time-dependent inhibition | Inhibition was detected | not time-dependent | did not observe any time-dependence |  |  | MIC of aTC [7]: 4 µg/mL; MIC of aTC [8]: 8 µg/mL; MIC of aTC [9]: 8 µg/mL; Inhibitor concentration that rescues growth inhibitory activity of TC [10]: ≥ 2 µg/mL
